Assay results from the RNAGym collection of RNA variant scans (doi:10.1038/s41586-018-0170-7).

B1: tRNA (parent)
chain: GUUCCGUUGGCGUAAUGGUAACGCGUCUCCCUCCUAAGGAGAAGACUGCGGGUUCGAGUCCCGUACGGAACG

Variants of: B1
Test: yeast fitness, log relative to wild type (ln ratio); higher = fitter; tRNA-Arg(CCU), competitive growth, 37 C, 1 M NaCl
In short: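 In BY4742 missing the chromosomal gene, a combinatorial tRNA-Arg(CCU) variant library was maintained on a HIS3 centromeric plasmid. Selection ran ~6.5 generations (~26.5 h) in SC-HIS 1M NaCl at 37 °C, following 4 generations in SC-HIS at 30 °C, with three outputs per input and variant counts by 125 bp paired-end Illumina sequencing. Fitness is the natural log of a genotype's generations relative to the wild type's, with generations taken as inverse-variance-weighted, OD-scaled log2 output/input frequency.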
With G1A G6U C27U C46U C66A A70G the “yeast fitness (ln)” value was -0.233. In the case of G1A G6U C27U C46U C66A A70U, the “yeast fitness (ln)” value is reported as -0.249. For G1A U2C C27U A43C A70U C71U, the “yeast fitness (ln)” value was -0.175. In the case of G1A U2C G6A A43C, the “yeast fitness (ln)” value is reported as -0.0264. In the case of G1A U2C C27U C66U, the “yeast fitness (ln)” value is reported as -0.191. In the case of G1A G6U C27U A43C C66A C71U, the “yeast fitness (ln)” value is reported as -0.498. With G1A U2C C46U A70G C71U the “yeast fitness (ln)” value was 0.000912. For G1A U2C C27U C71U, the “yeast fitness (ln)” value was -0.238. With G1A U2C C27U C46U C71U the “yeast fitness (ln)” value was -0.147. In the case of G1A G6U C66U A70U C71U, the “yeast fitness (ln)” value is reported as -0.278. With G1A U2C A43C C66A A69G A70G C71U the “yeast fitness (ln)” value was -0.238. For G1A G6U C27U A43C C46U C66A A70U C71U, the “yeast fitness (ln)” value was -0.325. With G1A U2C C46U A69G A70G C71U the “yeast fitness (ln)” value was 0.00686. In the case of G1A U2C A43C C66U A70U C71U, the “yeast fitness (ln)” value is reported as -0.281. For G1A G6U C66A A70G C71U, the “yeast fitness (ln)” value was -0.0373. For G1A U2C C27U C46U C66A A70U C71U, the “yeast fitness (ln)” value was -0.15. In the case of G1A G6U C46U C66A, the “yeast fitness (ln)” value is reported as -0.0835. With G1A G6U C46U C66U the “yeast fitness (ln)” value was -0.0919. In the case of G1A U2C C27U A43C C66U A69G A70G C71U, the “yeast fitness (ln)” value is reported as -0.21. With G1A U2C C27U C46U C66A A70U the “yeast fitness (ln)” value was 0.02. For G1A G6U C27U C46U C66U A69G A70U C71U, the “yeast fitness (ln)” value was -0.4. With G1A U2C C27U A43C C66U A69G A70U C71U the “yeast fitness (ln)” value was -0.397. With G1A U2C C46U the “yeast fitness (ln)” value was -0.0408. In the case of G1A U2C C46U C66U A70U C71U, the “yeast fitness (ln)” value is reported as -0.175. In the case of G1A G6U C27U A43C C46U C66U A69G A70U C71U, the “yeast fitness (ln)” value is reported as -0.565. In the case of G1A G6U C46U A70U, the “yeast fitness (ln)” value is reported as -0.14. For G1A G6U C46U A70G, the “yeast fitness (ln)” value was -0.173. For G1A U2C C27U C66U A70U C71U, the “yeast fitness (ln)” value was -0.256. For G1A U2C A43C C46U A70U C71U, the “yeast fitness (ln)” value was -0.0746. In the case of G1A G6U C27U A43C C46U C66A C71U, the “yeast fitness (ln)” value is reported as -0.138. In the case of G1A U2C C27U A43C C46U C66A A70G C71U, the “yeast fitness (ln)” value is reported as -0.16. In the case of G1A U2C C27U A43C C71U, the “yeast fitness (ln)” value is reported as -0.0487. In the case of G1A U2C C27U C66U A70G C71U, the “yeast fitness (ln)” value is reported as -0.127. For G1A G6U C27U A43C C66U A69G C71U, the “yeast fitness (ln)” value was -0.258. For G1A U2C G6A A43C A70U C71U, the “yeast fitness (ln)” value was -0.088. For G1A U2C A43C C46U A69G A70U C71U, the “yeast fitness (ln)” value was -0.384. For G1A G6U C27U A43C C66A A70G C71U, the “yeast fitness (ln)” value was -0.411. With G1A G6U C27U C46U C66A A70G C71U the “yeast fitness (ln)” value was -0.23. With G1A U2C C66U C71U the “yeast fitness (ln)” value was -0.189. For G1A U2C C27U C46U A70G C71U, the “yeast fitness (ln)” value was -0.0196. With G1A G6U C27U A43C C46U C66U the “yeast fitness (ln)” value was -0.475. With G1A U2C C27U A43C C46U C66U A69G A70G the “yeast fitness (ln)” value was -0.112. In the case of G1A U2C C27U A43C C46U C66U A69G A70U, the “yeast fitness (ln)” value is reported as -0.218. In the case of G1A U2C C27U A43C A70G, the “yeast fitness (ln)” value is reported as -0.0774. In the case of G1A U2C C27U A43C A70U, the “yeast fitness (ln)” value is reported as -0.111. With G1A U2C G6A A43C A70U the “yeast fitness (ln)” value was -0.113. For G1A U2C C27U A43C C46U C66U A69G A70G C71U, the “yeast fitness (ln)” value was -0.2. For G1A G6U C66A A69G A70U, the “yeast fitness (ln)” value was -0.0798. With G1A U2C A43C C46U A70G the “yeast fitness (ln)” value was -0.00269. In the case of G1A U2C A43C C46U A70U, the “yeast fitness (ln)” value is reported as -0.0817. For G1A G6U C46U C66A A70U C71U, the “yeast fitness (ln)” value was -0.084. For G1A U2C A43C A69G C71U, the “yeast fitness (ln)” value was -0.202. In the case of G1A G6U C46U C66A A69G C71U, the “yeast fitness (ln)” value is reported as -0.041. In the case of G1A U2C C27U A43C C46U C66U A69G A70U C71U, the “yeast fitness (ln)” value is reported as -0.464. In the case of G1A G6U C46U C66U A69G A70G C71U, the “yeast fitness (ln)” value is reported as -0.216. In the case of G1A G6U C27U C46U C66A A69G A70U C71U, the “yeast fitness (ln)” value is reported as -0.37. For G1A U2C A43C C46U C66A A70G C71U, the “yeast fitness (ln)” value was -0.0667. For G1A U2C C27U C46U C66A A70G C71U, the “yeast fitness (ln)” value was -0.262. For G1A G6U C27U A43C C46U C66U A69G A70G, the “yeast fitness (ln)” value was -0.353. In the case of G1A G6U C27U A43C C46U C66U A69G A70U, the “yeast fitness (ln)” value is reported as -0.452. For G1A G6U C46U C66U A70U, the “yeast fitness (ln)” value was -0.153. In the case of G1A G6U C46U C66U A70G, the “yeast fitness (ln)” value is reported as -0.195. For G1A U2C C27U A43C C46U A70G C71U, the “yeast fitness (ln)” value was -0.012. In the case of G1A G6U C46U A69G C71U, the “yeast fitness (ln)” value is reported as -0.297. For G1A G6U C27U C46U C66U A69G A70G C71U, the “yeast fitness (ln)” value was -0.388. In the case of G1A G6U C46U C66A C71U, the “yeast fitness (ln)” value is reported as 0.0017. For G1A U2C C27U C46U A69G A70G C71U, the “yeast fitness (ln)” value was -0.0376. For G1A G6U C27U A43C C66U A69G A70G, the “yeast fitness (ln)” value was -0.51. With G1A G6U C27U A43C C66U A69G A70U the “yeast fitness (ln)” value was -0.469. With G1A G6U C27U A43C C46U C66A A70U the “yeast fitness (ln)” value was -0.359. In the case of G1A G6U C46U C71U, the “yeast fitness (ln)” value is reported as -0.183. For G1A G6U C27U C46U A69G C71U, the “yeast fitness (ln)” value was -0.291. With G1A U2C C71U the “yeast fitness (ln)” value was -0.00448. In the case of G1A U2C C27U C46U A70U, the “yeast fitness (ln)” value is reported as -0.127. In the case of G1A U2C C27U C46U A70G, the “yeast fitness (ln)” value is reported as -0.0417. With G1A U2C C46U A69G A70U the “yeast fitness (ln)” value was -0.016. With G1A U2C C46U A69G A70G the “yeast fitness (ln)” value was -0.029. In the case of G1A U2C C46U C66A A70U, the “yeast fitness (ln)” value is reported as -0.0262. In the case of G1A G6U C27U A43C C46U C66U A70U C71U, the “yeast fitness (ln)” value is reported as -0.471. With G1A U2C C27U A69G A70G C71U the “yeast fitness (ln)” value was -0.0512. For G1A U2C C27U C66U A69G A70G C71U, the “yeast fitness (ln)” value was -0.585. For G1A G6U C27U C66A A70U C71U, the “yeast fitness (ln)” value was -0.369. In the case of G1A U2C C27U A43C C66U A70U, the “yeast fitness (ln)” value is reported as -0.179.
